Screening results deposited in PubChem by Johns Hopkins Ion Channel Center.
TRPC6 inh: inhibitors of mouse TRPC6 channel; hit rate 1.1% among 310,000; B-score at 10 µM; HEK293-TRPC6, membrane potential dye, ACh-evoked depolarization; active compounds read low; Q61143; AID 2553;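 active = B-score under library mean minus 3 SD, initial fluorescence not abnormally high, positive integrated signal ratio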;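 also: B-score derived from integrated fluorescence ratio over the kinetic read; more negative B-score means stronger inhibition of depolarization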
Target sequence (Q61143 whole entry, looked up): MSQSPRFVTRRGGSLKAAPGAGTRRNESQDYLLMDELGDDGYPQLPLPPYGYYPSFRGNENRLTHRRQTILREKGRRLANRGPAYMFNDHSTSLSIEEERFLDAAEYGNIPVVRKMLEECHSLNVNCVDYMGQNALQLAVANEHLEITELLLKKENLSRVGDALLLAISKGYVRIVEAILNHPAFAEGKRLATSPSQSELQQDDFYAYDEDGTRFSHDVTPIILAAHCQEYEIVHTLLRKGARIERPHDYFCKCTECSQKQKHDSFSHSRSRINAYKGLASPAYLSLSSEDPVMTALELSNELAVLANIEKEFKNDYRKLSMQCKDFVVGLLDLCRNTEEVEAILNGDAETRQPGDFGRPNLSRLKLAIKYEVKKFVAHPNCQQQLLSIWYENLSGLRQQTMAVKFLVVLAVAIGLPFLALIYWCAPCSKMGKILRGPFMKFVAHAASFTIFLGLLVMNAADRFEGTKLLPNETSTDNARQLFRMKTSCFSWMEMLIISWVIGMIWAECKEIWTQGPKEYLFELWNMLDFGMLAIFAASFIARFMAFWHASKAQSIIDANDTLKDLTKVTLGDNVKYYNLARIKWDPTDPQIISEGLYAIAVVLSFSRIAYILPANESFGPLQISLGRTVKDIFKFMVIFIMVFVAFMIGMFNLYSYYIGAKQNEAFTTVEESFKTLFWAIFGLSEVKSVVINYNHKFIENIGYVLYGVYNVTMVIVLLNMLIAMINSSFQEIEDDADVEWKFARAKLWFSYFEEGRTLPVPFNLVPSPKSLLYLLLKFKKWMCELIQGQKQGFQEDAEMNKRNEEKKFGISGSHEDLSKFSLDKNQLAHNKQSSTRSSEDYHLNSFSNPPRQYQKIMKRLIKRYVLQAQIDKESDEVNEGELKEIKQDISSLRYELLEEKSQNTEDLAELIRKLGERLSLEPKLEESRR
TRPC4 inh: TRPC4 (mouse) channel inhibition | Q9QUQ5 | HEK293 TRPC4beta/mu-opioid, DAMGO-evoked Fluo4 calcium flux; active compounds read low | B-score at 10 µM | hit rate 0.39% among 300,000 | AID 2247;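 active = B-score over 3 SD under the library average, no early fluorescence shift, positive overall ratio signal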
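Signal: kinetic Fluo4 fluorescence imaging of calcium influx. Material: stable TRPC4beta/mu-opioid receptor HEK293 cells. Probe or stimulus: DAMGO in two steps, submaximal then maximal.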
TRPC4 potent: TRPC4 (mouse) allosteric potentiation. Q9QUQ5. HEK293 TRPC4beta/mu-opioid, DAMGO EC20, Fluo-4 Ca2+ flux; active compounds read high. B-score at 10 µM. hit rate 0.42% among 310,000. AID 2227;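 active = B-score of calcium response area above 5 SD of library B-scores, with initial fluorescence ratio within 5 SD of library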
TRPC4 act: opens the mouse TRPC4 cation channel. Q9QUQ5. B-score at 10 µM. hit rate 0.49% among 310,000. HEK293 TRPC4beta/mu-opioid, Fluo4 calcium fluorescence; active compounds read high;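 active = B-score above 5 SD of library B-scores, and initial fluorescence ratio not above library mean plus 5 SD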;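 also: positive B-score marks a calcium rise read as TRPC4 activation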
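Assay system: HEK293 stable line with TRPC4beta plus mu-opioid receptor. Times: dye 45 min RT, read 110 s. Measured by: kinetic Fluo4 calcium fluorescence. Measure: B score of integrated ratio. Controls: assay buffer as low control, maximal DAMGO as high control.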
TRPC6 activator: activates the mouse TRPC6 cation channel. HEK293-TRPC6 membrane potential dye fluorescence; active compounds read high. AID 2550. B-score at 10 µM. hit rate 0.13% among 310,000;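 active = B-score of the integrated fluorescence ratio above library mean plus 3 SD, and starting fluorescence ratio within library mean plus 5 SD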;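 also: higher score means more depolarization so channel activation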
Each line names hits and unclear results; the compound was inactive in the other large screens. Sampled rows, rich in hits. Any-hit rate of the full collection: about 2.3%.

Cc1[nH]nc(SCC(=O)NC2CCCC2)c1[N+](=O)[O-]	none
COc1ccc(-c2nc3ccccn3c2NCc2ccc3c(c2)OCO3)cc1	TRPC6 inh -5.3
Cc1cc2oc(=O)cc(CN3CCN(Cc4ccccc4)CC3)c2cc1O	TRPC4 act 79
CCOc1cc(N2CCOCC2)c(OCC)cc1NS(=O)(=O)c1cc(NC(C)=O)ccc1OC	none
CCCC1Cc2nc(N3CCCCC3)c(C#N)cc2CO1 (stereo unspecified)	TRPC4 potent 10
COc1cc(C(=O)NCC(c2ccco2)N2CCc3ccccc3C2)cc(OC)c1OC (stereo unspecified)	none
O=C(Cc1cccs1)NCc1ccccc1Br	none
CC(C)(C)c1csc(NC(=O)Cc2cccs2)n1	TRPC4 potent 69
OCCNCc1cc(Br)ccc1OCc1ccc(F)cc1	TRPC4 inh -6
N#C/C(=C1/C(=O)Nc2ccc(Br)cc21)c1ccccn1	none
Cn1c(=O)cc(OCCCC(=O)NCCCN2CCN(Cc3ccccc3)CC2)c2ccccc21	TRPC4 potent 25
CCOC(=O)Nc1ccc2c(c1)N(C(=O)OC)c1ccccc1CC2	none
CCOC(=O)c1cnc2c(Cl)cccc2c1NCCN1CCOCC1	none
CC1CC(C)CN(c2nc3c(c(=O)n(C)c(=O)n3C)n2CCSc2ncccn2)C1 (stereo unspecified)	none
Cc1cc(C)cc(OCCNC(=O)CCc2ccccc2)c1	none
CCOCCCn1cnc2c(c1=O)c1nc3ccccc3nc1n2-c1ccc(C)cc1	TRPC4 inh -8
CC(C)c1c(O)nc(SCCN(C)C)[nH]c1=O	TRPC4 potent 35
COc1ccc(CC2(CO)CCN(C/C=C/c3ccccc3OC)CC2)cc1	TRPC4 inh -6
COc1ccc(OC)c(N/C(N)=N/c2nc(C)cc(C)n2)c1	none
CCCCN1C(=O)C(=O)N(CC(=O)Nc2cc(OCC)c(N3CCOCC3)cc2OCC)C1=O	TRPC4 potent 21
Cc1ccc(C(=O)C2CCN(CC(=O)Nc3ccc4c(c3)OCCO4)CC2)cc1	none
Cc1cc(-c2ccc(C)c(S(=O)(=O)N3CCN(c4ccccn4)CC3)c2)on1	TRPC4 potent 40
CCOc1ccc(NC(=S)NCc2ccco2)cc1	none
CCOC(=O)c1nnn2c1nc(N1CCCCC1)c1ccccc12	none
Clc1cc(/C=N\NC2=NCCN2)cc(Cl)n1	TRPC4 potent 18
Cc1cccnc1NC(=O)CCc1nnc2ccc(N3CCC4(CC3)OCCO4)nn12	none
CCCC(=O)N/C(N)=N/c1nc(C)c2ccccc2n1	TRPC4 potent 19
CC/C(=C/c1sc2ccccc2[n+]1CC)SC	none
O=C(OCC(=O)N1CCN(C(=O)c2ccco2)CC1)c1cc(-c2ccc(Cl)c(Cl)c2Cl)nc2ccccc12	none
Oc1cccc(/C=N/NC(=S)Nc2cccnc2)c1O	TRPC4 act 50
CCc1ccc(NC(=O)N(CCCN2CCOCC2)Cc2cccs2)cc1	TRPC4 act 51
COc1cc(/C=C2\SC(=O)N(c3ccccc3Cl)C2=O)cc([N+](=O)[O-])c1O	TRPC4 inh -9
Clc1ccccc1OCCCCN1CCNCC1	TRPC4 potent 12
CCCCN(C)CCNC(=O)C(NC(=O)C1CCC(C)CC1)C(C)C (stereo unspecified)	TRPC4 act 52
CCN1CCCC1CNS(=O)(=O)c1c(C)cc(C)cc1C (stereo unspecified)	TRPC4 act 86
Nc1cccc(C(=O)OCC(=O)Nc2cccc3c2C(=O)c2ccccc2C3=O)c1	none
CCCc1ccc(/C=C2\C(=O)c3ccccc3C(O)=C2C(=O)OCC)cc1	none
CCCCC(=O)Nc1cccc2c1C(=O)N(c1ccccc1)C2=O	TRPC4 potent 24
CNC[C@H](Cc1ccccc1)NC[C@@H](Cc1cccc2ccccc12)NCCc1ccc(C)cc1	TRPC4 act 173
Cc1noc(C(=O)Nc2cccc(O)c2)c1Cl	none
CCc1ccc2[nH]c(=O)c(CN(Cc3nnnn3C3CCCC3)C3CCCCC3)cc2c1	TRPC4 potent 10
COc1ccc(C(=O)N/C(=C/c2ccccc2F)C(=O)NCCN2CCOCC2)cc1OC	none
Cc1cc(N2CCN(c3ccccc3)CC2)nc2ccccc12	none
CNc1nc(SCc2ccccc2Cl)nc2c1CCCC2	TRPC4 inh -6
COc1cc(C)c(NC(=S)Nc2cccc(Cl)c2C)cc1OC	none
CCN(CC)C(=O)CSc1nnc(CCCCCNC(=O)OC(C)(C)C)o1	none
